# Data: PMC7689895 (ACS Omega, 2020)
# pIC50: −log10 of the molar value.
# What was measured:
# [1] = tested on: Vero; test: Cytotoxicity test; format: cell-based; conditions: Vero cell line
# Method in brief: (§1)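 Stocks of 50 mg/mL in DMSO, with antibiotic–antimycotic added, were diluted twofold in DMEM. Cells at 2 × 10⁵ cells/mL were grown 24 h at 37 °C under 5% CO₂ to confluence, then exposed 72 h. Morphology was scored daily by inverted microscopy. Viable cells were counted by 0.4% trypan blue exclusion after trypsinisation. CC50 halves OD492 of treated versus untreated uninfected cells. Triplicates.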
# [2] = tested on: herpes simplex virus type 1 (HSV-1); test: Plaque assay for antiviral activity, Vero cells; format: cell-based; conditions: for mean % of reduction, herpes simplex virus type-1: nontoxic dose, viral titers 1 × 10^5, 1 × 10^6, 1 × 10^7; for IC50: Human alphaherpesvirus 1, Vero
# [3] = tested on: Huh 7.5; test: Cytotoxicity test; format: cell-based; conditions: Huh 7.5 cell line
# Method in brief: as §1
# [4] = tested on: BGM; test: Cytotoxicity test; format: cell-based; conditions: for nontoxic dose: BGM cell line
# Method in brief: as §1
# [5] = tested on: Hep-2; test: Cytotoxicity test; format: cell-based; conditions: Hep-2 cell line
# Method in brief: as §1
# [6] = tested on: HCVcc genotype 4; test: Antiviral bioassay against ED-43/SG-Feo; format: cell-based, hepatitis C virus genotype 4a; conditions: for mean % of reduction, HCVcc genotype 4: nontoxic dose, viral titers 1 × 10^5, 1 × 10^6, 1 × 10^7
# [7] = tested on: adenovirus type 7 (HAdV7); test: Plaque assay for antiviral activity, Hep-2 cells; format: cell-based; conditions: for mean % of reduction, adenovirus type 7: nontoxic dose, viral titers 1 × 10^5, 1 × 10^6, 1 × 10^7
# Method in brief: (§2)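 Nontoxic dilutions were mixed 1:1 (100 µL each) with virus (10⁵–10⁷) for 0.5 h at 37 °C. Tenfold dilutions were plated on Hep-2 (HAdV7), FRHK-4 (HAV HM175) or BGM (CBV4), adsorbed 1 h at 37 °C under 5% CO₂, and overlaid with 2× DMEM plus 1% agarose. Plaques were fixed with formalin, stained with crystal violet and counted as pfu/mL. IC50 is the half-maximal plaque reduction; SI = CC50/IC50. Triplicates.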
# [8] = tested on: hepatitis A virus (HAV) HM175; test: Plaque assay for antiviral activity, FRHK-4 cells; format: cell-based; conditions: for mean % of reduction, hepatitis A virus HM175: nontoxic dose, viral titers 1 × 10^5, 1 × 10^6, 1 × 10^7
# Method in brief: as §2
# [9] = tested on: FRHK-4; test: Cytotoxicity test; format: cell-based; conditions: FRHK-4 cell line
# Method in brief: as §1
# [10] = tested on: coxsackievirus B4 (CBV4); test: Plaque assay for antiviral activity, BGM cells; format: cell-based; conditions: for mean % of reduction, coxsackievirus B4: nontoxic dose, viral titers 1 × 10^5, 1 × 10^6, 1 × 10^7; for SI: CC50/IC50 ratio
# Method in brief: as §2
# [11] = Cytotoxicity test; format: cell-based; conditions: African green monkey, uninfected Vero cells
# Method in brief: as §1
# [12] = biological target: USP7 enzyme (Homo sapiens, UniProt Q93009); test: USP7 Inhibitor Screening Assay Kit; format: biochemical; conditions: for inhibition at 0.1 µg/mL / inhibition at 1 µg/mL / inhibition at 10 µg/mL / inhibition at 100 µg/mL: read-out: inhibition percentage against USP7
# Method in brief: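 Human recombinant USP7 from a commercial kit was stabilised with DTT and used at 0.4 ng/µL. Ub-AMC substrate was diluted 400-fold in 1× assay buffer, test compound or inhibitor buffer was added, and the enzyme started the reaction. After 30 min at room temperature with rotation, fluorescence was read at 360 nm excitation and 460 nm emission, minus blank.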
# [13] = Cytotoxicity test; format: cell-based; conditions: human, uninfected Huh 7.5 cells
# Method in brief: as §1
# [14] = Cytotoxicity test; format: cell-based; conditions: African green monkey, uninfected BGM cells
# Method in brief: as §1
# [15] = Cytotoxicity test; format: cell-based; conditions: human, uninfected Hep-2 cells
# Method in brief: as §1
# [16] = Cytotoxicity test; format: cell-based; conditions: rhesus monkey, uninfected FRHK-4 cells
# Method in brief: as §1
# USP7 enzyme, sequence (Q93009 whole entry): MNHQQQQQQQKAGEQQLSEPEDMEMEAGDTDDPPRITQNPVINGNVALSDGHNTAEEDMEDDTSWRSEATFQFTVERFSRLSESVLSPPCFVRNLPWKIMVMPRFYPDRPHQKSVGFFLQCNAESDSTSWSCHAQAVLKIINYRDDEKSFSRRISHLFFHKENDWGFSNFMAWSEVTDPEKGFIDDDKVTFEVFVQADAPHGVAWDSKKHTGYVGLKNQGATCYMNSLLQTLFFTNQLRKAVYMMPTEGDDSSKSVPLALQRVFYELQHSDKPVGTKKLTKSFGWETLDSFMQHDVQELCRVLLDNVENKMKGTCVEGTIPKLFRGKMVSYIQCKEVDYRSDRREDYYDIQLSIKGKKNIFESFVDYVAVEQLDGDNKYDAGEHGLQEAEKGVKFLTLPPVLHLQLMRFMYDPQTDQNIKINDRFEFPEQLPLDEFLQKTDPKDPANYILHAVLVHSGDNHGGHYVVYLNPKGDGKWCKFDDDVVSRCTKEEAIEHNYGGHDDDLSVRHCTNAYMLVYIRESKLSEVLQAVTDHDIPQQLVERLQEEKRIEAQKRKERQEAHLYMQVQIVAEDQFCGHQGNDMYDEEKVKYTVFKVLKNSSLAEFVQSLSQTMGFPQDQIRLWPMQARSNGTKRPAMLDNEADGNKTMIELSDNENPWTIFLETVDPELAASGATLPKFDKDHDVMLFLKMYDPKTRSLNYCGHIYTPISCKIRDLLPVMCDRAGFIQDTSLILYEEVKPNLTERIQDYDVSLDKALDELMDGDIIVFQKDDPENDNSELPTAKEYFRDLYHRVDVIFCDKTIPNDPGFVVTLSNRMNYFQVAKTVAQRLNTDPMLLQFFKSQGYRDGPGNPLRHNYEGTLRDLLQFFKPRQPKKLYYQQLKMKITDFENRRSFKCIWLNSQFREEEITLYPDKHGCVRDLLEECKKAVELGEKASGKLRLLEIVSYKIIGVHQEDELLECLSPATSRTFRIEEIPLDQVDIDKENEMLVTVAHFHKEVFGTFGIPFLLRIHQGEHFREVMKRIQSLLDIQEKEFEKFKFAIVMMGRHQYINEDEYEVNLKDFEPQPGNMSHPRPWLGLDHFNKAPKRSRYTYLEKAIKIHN
Compound,nontoxic dose [1] [µg/mL],"mean % of reduction, herpes simplex virus type-1 [2]",nontoxic dose [3] [µg/mL],nontoxic dose [4] [µg/mL],nontoxic dose [5] [µg/mL],"mean % of reduction, HCVcc genotype 4 [6] [%]","mean % of reduction, adenovirus type 7 [7] [%]","mean % of reduction, hepatitis A virus HM175 [8] [%]",nontoxic dose [9] [µg/mL],"mean % of reduction, coxsackievirus B4 [10] [%]",also measured
"Cc1ccc(S(=O)(=O)Nn2c(N)c(C#N)cc(-c3nc4ccccc4s3)c2=O)cc1 [compound 13c, N-(6-Amino-3-(benzo[d]thiazole-2-yl)-5-cyano-2-oxopyridine-1(2H)-yl)-4-methylbenzensulfonamide]",110,10.0%,100,110,110,10.0,3.3,6.7,110,10.0,–
"CCOC(=O)c1cc(-c2nc3ccccc3s2)c(=O)n(NS(=O)(=O)c2ccc(C)cc2)c1N [compound 13f, Ethyl-2-amino-5-(benzo[d]thiazole-2-yl)-1-(4-methylphenylsulfonamido)-6-Oxo-1,6-dihydropyridine-3-carboxylate]",140,23.3%,140,130,140,20.0,16.7,20.0,140,20.0,–
"N#Cc1cc(-c2nc3ccccc3s2)c(=O)n(NS(=O)(=O)c2ccc(Cl)cc2)c1N [compound 13b, N-(6-Amino-3-(benzo[d]thiazole-2-yl)-5-cyano-2-oxopyridine-1(2H)-yl)-4-chlorobenzensulfonamide]",100,26.7%,100,100,100,26.7,16.7,26.7,100,30.0,–
O=c1c(-c2nc3ccccc3s2)cc2c(n1NS(=O)(=O)c1ccccc1)CCCC2 [compound 7a],110,40.0%,100,110,110,30.0,10.0,30.0,110,–,"CC50 ([4]; uninfected host cells, section Coxsackievirus B4): 260 µg/mL; SI ([10]; Coxsackievirus B4): 2.95; IC50 ([10]; Coxsackievirus B4): 88 µg/mL"
O=c1c(-c2nc3ccccc3s2)cc2c(n1NS(=O)(=O)c1ccc(Cl)cc1)CCCC2 [compound 7b],130,- ^a,130,130,130,–,–,–,130,–,–
"Nc1nc2c(ncn2COCCO)c(=O)[nH]1 [acyclovir, reference compound]",–,–,–,–,–,–,–,–,–,–,CC50 [11]: 2.8 µg/mL; IC50 [2]: 0.7 µg/mL; pIC50 [12]: 4.96; inhibition at 0.1 µg/mL [12]: 18.7%; inhibition at 1 µg/mL [12]: 35%; inhibition at 10 µg/mL [12]: 71.7%; inhibition at 100 µg/mL [12]: 84.5%
"N#Cc1cc(-c2nc3ccccc3s2)c(=O)n(NS(=O)(=O)c2ccccc2)c1N [compound 13a, N-(6-Amino-3-(benzo[d]thiazole-2-yl)-5-cyano-2-oxopyridine-1(2H)-yl)benzensulfonamide]",110,–,100,100,110,56.7,50,60,110,–,"CC50 [11]: 280 µg/mL; SI ([2]; CC50/IC50 ratio, Herpes Simplex Virus): 3.73; IC50 [2]: 75 µg/mL; pIC50 [12]: 4.95; inhibition at 0.1 µg/mL [12]: 11.8%; inhibition at 1 µg/mL [12]: 35.8%; inhibition at 10 µg/mL [12]: 54%; inhibition at 100 µg/mL [12]: 81.5%; CC50 [13]: 260 µg/mL; CC50 [14]: 240 µg/mL; CC50 [15]: 270 µg/mL; SI ([6]; CC50/IC50 ratio, HCVcc Genotype 4): 3.09; SI ([7]; CC50/IC50 ratio, Adenovirus Type 7): 2.45; SI ([8]; CC50/IC50 ratio, Hepatitis A Virus HM175): 2.89; IC50 ([8]; Hepatovirus A, FRhK-4): 90 µg/mL; CC50 [16]: 260 µg/mL; SI ([10]; Coxsackievirus B4): 2.86"
